Assay outcomes (PubChem BioAssay)
Shown are actives, neighbours in structure and some others; about 1.2% of the full set was active somewhere.
FXIa inh = inhibitors of human coagulation factor XIa. P03951. purified FXIa, Boc-Glu-Ala-Arg-AMC fluorogenic substrate. inhibition, % at 5 µM. 220,000 compounds, 0.14% hits. AID 798;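 active = inhibition of at least 40%; inactive = inhibition below 40%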;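 note: fluorescence of freed AMC excited at 355 nm; 0% = enzyme without compound and 100% = no enzyme blank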
S1P3 antagonist = antagonists of human S1P3 receptor. inhibition, % at 4.98 µM. CHO S1P3 NFAT-BLA reporter, FRET fluorescence, antagonist mode. Q99500. 170,000 compounds, 0.27% hits;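 active = inhibition above the plate cutoff, the mean inhibition of test wells on that plate plus 3 SD, cut at about 28% in these data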;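 note: cells challenged with S1P at its EC80 of 0.8 µM; blue over green emission ratio from cleaved BLA substrate after 4 h stimulation; 0% = S1P-stimulated wells and 100% = unstimulated DMSO-only wells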
thrombin 1536 = inhibitors of human thrombin | alpha-thrombin, Boc-VPR-AMC fluorogenic substrate cleavage | inhibition, % at 5 µM | 220,000 compounds, 0.26% hits;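 active = inhibition at or above 40%; inactive = inhibition below 40%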;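 note: 0% = enzyme with no compound and 100% = wells without enzyme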
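Material: human alpha-thrombin enzyme / Medium: pH 7.5 Tris (50 mM) with NaCl 150 mM, Tween 20 0.05% / Compound: single-point dosing at 5 µM, 0.2% DMSO / Incubation: enzyme reaction carried out at room temperature / Detection: AMC fluorescence, 355/460 nm / Read-out basis: percent inhibition scaled between no-compound controls and no-enzyme blanks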
Redox H2O2 prof = compounds producing H2O2 with reducing agent – biochemical, NIH compound library profiling, artefact control for MLSCN library redox annotation, primary screen; DTT-dependent redox cycling H2O2, phenol red/HRP absorbance; 100% = 100 µM peroxide control, 0% = buffer; activation, % at 10 µM; 200,000 compounds, 0.03% hits;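 active = activation of at least 50% relative to the plate's high and low controls in the primary single-dose screen; inactive = activation below 50%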;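 note: compound incubated with DTT at 0.8 mM final as the reducing agent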
hK5 inh = blocks human kallikrein 5 protease activity. Q9Y337. 210,000 compounds, 0.59% hits. inhibition, % at 5 µM. AID 873. recombinant hK5, fluorogenic AMC substrate cleavage;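 active = inhibition of 40% or more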;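 note: 0% = enzyme controls without compound and 100% = no-enzyme blanks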
FXIIa inh 1536 = blocks human coagulation factor XIIa protease activity; P00748; purified FXIIa, Boc-QGR-AMC fluorogenic substrate, 2 h; 220,000 compounds, 0.3% hits; inhibition, % at 5 µM; in the data active = inhibition above about 40%;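 note: 0% = enzyme with no compound and 100% = blank without enzyme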
Target sequence (P00748 20-372 limits assumed): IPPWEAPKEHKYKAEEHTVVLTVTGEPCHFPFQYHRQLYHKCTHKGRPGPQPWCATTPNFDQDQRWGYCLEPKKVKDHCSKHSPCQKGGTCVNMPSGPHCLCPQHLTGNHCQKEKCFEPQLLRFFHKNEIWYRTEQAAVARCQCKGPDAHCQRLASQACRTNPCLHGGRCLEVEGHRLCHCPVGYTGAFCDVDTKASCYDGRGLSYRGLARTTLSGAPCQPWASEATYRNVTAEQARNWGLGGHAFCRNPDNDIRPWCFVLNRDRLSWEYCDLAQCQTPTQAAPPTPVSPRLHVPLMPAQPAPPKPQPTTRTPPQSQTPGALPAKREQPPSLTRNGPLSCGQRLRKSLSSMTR
Target sequence (P00748 373-615 limits assumed): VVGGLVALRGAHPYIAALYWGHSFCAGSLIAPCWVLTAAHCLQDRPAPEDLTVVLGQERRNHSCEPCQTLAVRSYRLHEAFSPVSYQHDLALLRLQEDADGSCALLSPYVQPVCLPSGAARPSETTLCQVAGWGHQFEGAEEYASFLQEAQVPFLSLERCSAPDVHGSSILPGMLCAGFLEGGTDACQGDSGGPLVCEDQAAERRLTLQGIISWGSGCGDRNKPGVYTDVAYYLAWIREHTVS
The depositor's hits bear a star; . = no result shown.

SMILES	FXIa inh	S1P3 antagonist	thrombin 1536	Redox H2O2 prof	hK5 inh	FXIIa inh 1536
CCc1n(CC(O)COC2CCCCC2)c2ccccc2[n+]1C (stereo not drawn)	2	-8	-3	0	5	7
CCOC(=O)CC1Sc2ccccc2NC1=S (stereo not drawn)	4	-18	-7	.	80*	0
Cc1ccc(C(=O)Nc2cccnc2Oc2ccc(Cl)cc2)cc1	1	7	-5	.	-2	2
Cc1ccc(Nc2nc(-c3sc(NC(=O)c4ccco4)nc3C)cs2)cc1	14	.	11	-2	54*	16
CCCN1C(=O)/C(=C/c2cc(C)n(C)c2C)SC1=Nc1ccc(OC)cc1	6	.	0	-6	6	8
COc1cccc(/C(O)=C2/C(=O)C(=O)N(CCN3CCOCC3)C2c2cccnc2)c1 (stereo not drawn)	11	.	-2	1	-6	14
S=c1[nH]nc(-c2ccncc2)n1/N=C/C=C/c1ccco1	28	-8	37	-1	30	74*
Cc1nnc(SCc2nnc(-c3ccccc3Br)o2)n1-c1ccccc1	-7	-4	41*	0	-21	1
CCN(CC)c1ccc2c(Cl)cc(=O)oc2c1	-1	.	-1	2	-67	13
CC(C)C(NS(=O)(=O)c1ccccc1)C(=O)OCc1cc([N+](=O)[O-])cc2c1OCOC2 (stereo not drawn)	11	-9	48*	0	39	7
COc1ccc(NC(=O)c2cccnc2N2CCCC2)cc1	2	.	25	0	59*	4
N#Cc1ccc(C(=O)Nc2cc(S(=O)(=O)N3CCCC3)ccc2OCC(F)(F)F)cc1	2	9	-2	0	-19	8
Clc1cccc2sc(N3CCCC3)nc12	8	4	12	-3	109*	10
CCC(C)NC(=O)CSc1nc2ccsc2c(=O)n1NC(=O)c1ccccc1 (stereo not drawn)	20	.	28	0	33	41*
COC(=O)c1cc2occc2n1CC(=O)Nc1cc(OC)cc(OC)c1	2	19	18	2	62*	27
C/C(=N\NC(=O)c1cccc(N/N=C(\C)c2ccncc2)c1)c1ccncc1	1	-9	-4	0	9	10
CC1Cc2ccccc2N1C(=O)C1CCN(S(=O)(=O)Cc2ccccc2)CC1 (stereo not drawn)	-14	6	-3	1	-3	14
CCCn1c(NCc2cccs2)nc2ccccc21	9	5	17	2	56*	24
Nn1c(SCC(=O)Nc2ccc(F)cc2F)nnc1-c1cccnc1	10	-33	34	-5	41*	34
C=CCn1c(SCC(N)=O)nc2scc(-c3ccc(C)o3)c2c1=O	-1	-10	-4	-3	.	5
Cc1cc(/C=N/n2cnnc2)c(C)n1-c1ccc(OCc2ccc(Cl)cc2Cl)cc1	4	.	2	2	8	15
CCC(=O)n1nc(-c2ccc(OC)cc2)nc1NCc1cccs1	1	7	89*	-2	-5	7
Cc1cc(C)cc(OCC(=O)NNC(=O)CN2C(=O)c3ccccc3C2=O)c1	3	-17	85*	0	54*	3
COc1cccc(NC(=S)Nc2ccc(Br)cc2Cl)c1	36	-1	51*	.	39	41*
COc1ccc(OCC(=O)Nc2ccc(NC(=O)c3cccs3)c(OC)c2)cc1	-3	-9	-2	-1	-6	-2
SMILES	FXIa inh	S1P3 antagonist	thrombin 1536	Redox H2O2 prof	hK5 inh	FXIIa inh 1536
COC(=O)c1ccc(NC2CC(=O)N(c3ccccc3C)C2=O)cc1 (stereo not drawn)	-1	.	45*	0	27	31
O=C1NC(=O)/C(=C\c2ccc(O)cc2O)S1	0	-6	-8	-1	-9	5
COc1ccccc1NC(=O)CCS(=O)(=O)c1ccccc1	31	-7	52*	-1	29	24
COc1cc(/C=N/NC(=O)Nc2cccc3nsnc23)cc(OC)c1OC	-2	.	-8	3	-12	16
O=C(N/N=C/c1ccc(F)cc1)c1c(O)c2ccccc2[nH]c1=O	20	2	3	0	-2	7
CCCc1ccc(OC(=O)c2ccc(O)cc2Cl)cc1	-2	-8	17	0	0	3
CCCCCc1ccc(OCCCC[n+]2ccccc2)c(CCCCC)c1	-6	-8	-2	0	-4	1
CC1(C)CC(=O)C(C=Nc2ccccc2Sc2ccccc2)=C(O)C1	1	.	8	0	44*	2
CCCCOC(=O)c1ccc(NC(=O)C(=O)NCc2ccccn2)cc1	1	8	-6	.	1	9
COC(C[C@H]1O[C@H]1[C@H](O)[C@H](C)OCc1ccccc1)OC	1	.	-1	.	3	6
CC(=O)Nc1ccc(S(=O)(=O)NC(C)C(=O)NCCc2ccc(F)cc2)cc1 (stereo not drawn)	1	-6	2	-1	20	7
O=C(Cn1c(=O)oc2cc(S(=O)(=O)N3CCCCC3)ccc21)N1CCc2ccccc21	3	.	2	-1	-3	2
COc1cccc(NC(=S)NCCC(c2ccccc2)c2ccccc2)c1	-15	.	41*	-5	-20	0
CCc1ccc(N2CC(C(=O)Nc3ccccc3F)CC2=O)cc1 (stereo not drawn)	4	12	104*	-1	87*	10
CCCC/C(O)=N\S(=O)(=O)c1ccc(N=NN(C)C)cc1	10	.	32	1	70*	34
CCCCCCC1CC(=O)NC(=S)N1 (stereo not drawn)	-5	-12	-10	0	-2	6
Cc1c(C(=O)OCC(=O)N2CC(=O)Nc3ccccc32)oc2ccccc12	4	.	4	0	2	17
NNc1nc2ccc(F)cc2s1	17	6	22	0	43*	36
O=C(O)CSCC(=O)NCc1cccc(C(F)(F)F)c1	-5	-14	40*	-2	1	0
O=C(COC(=O)C12CC3CC(CC(O)(C3)C1)C2)NCCc1ccc(Cl)cc1	-2	-23	101*	0	0	8
Cc1cccc(NC(NC(=O)Cc2ccccc2)C(Cl)(Cl)Cl)c1 (stereo not drawn)	1	-4	-11	0	-4	5
COc1cccc(-c2cc3nc4c(c(N5CCC6(CC5)OCCO6)n3n2)CCC4)c1	1	-9	-2	0	6	5
CCn1c(C)nc2cc(C(=O)NNC(=S)Nc3ccc(C)cc3)ccc21	31	4	43*	.	17	51*
CCCCCSc1nc2c(c(=O)[nH]c(=O)n2C)n1CCc1ccccc1	.	102*	.	.	.	.
O=C(O)c1cccc(N2CCCC2)c1	-8	7	-1	-1	128*	-9
CCn1c(COc2cc(C)ccc2C(C)C)nnc1SCC(=O)Nc1nccs1	-5	-7	-8	-2	-9	4
